{"source": "ChEMBL document CHEMBL4052822", "about": "“Design and Synthesis of Orally Bioavailable Piperazine Substituted 4(1H)-Quinolones with Potent Antimalarial Activity: Structure-Activity and Structure-Property Relationship Studies” (J Med Chem, 2018)", "key": {"Plasmodium falciparum [1]": {"system": "Plasmodium falciparum", "assay": "Antimalarial activity against pyrimethamine/chloroquine-resistant Plasmodium falciparum W2 infected in human type A-positive erythrocytes after 48 hrs by [3H]-hypoxanthine incorporation assay", "type": "functional, cell-based", "in_short": "(§1)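 Compound from 10.0 mM DMSO stock, diluted ≥1:400, then 11 concentrations in duplicate. Incubated at 37 °C under 90% N2/5% O2/5% CO2 for 48 h, then 3H-hypoxanthine added for 24 h more. CPM counted; EC50 by nonlinear regression.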"}, "Plasmodium falciparum [2]": {"system": "Plasmodium falciparum", "assay": "Antimalarial activity against mefloquine/chloroquine/atovaquone/pyrimethamine-resistant Plasmodium falciparum TM90-C2B infected in human type A-positive erythrocytes after 48 hrs by [3H]-hypoxanthine incorporation assay", "type": "functional, cell-based", "in_short": "as §1"}, "Plasmodium berghei [3]": {"system": "Plasmodium berghei", "assay": "Antimalarial activity against Plasmodium berghei infected in human HepG2 cells after 44 hrs by luciferase assay", "type": "functional, cell-based", "conditions": "HepG2, 44 h", "in_short": "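HepG2 cells, 75000 per well, in DMEM with 10% FBS at 37 °C, 5% CO2. 5000 Pb luciferase sporozoites from dissected mosquito salivary glands added per well for 3 h, then washed three times with PBS. Serially diluted compound added in triplicate, 44 h at 37 °C. Cells lysed, luciferase substrate added, luminescence read.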"}, "J774": {"system": "J774", "assay": "Cytotoxicity against mouse J774 cells after 72 hrs by CellTiter-96 aqueous one solution cell proliferation assay", "type": "cell-based", "conditions": "J774, 72 h", "in_short": "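Compounds from 10 µg/mL or 20 µM top concentration, 1:2 serial dilutions over 11 concentrations, 72 h at 37 °C, 5% CO2. MTS-type reagent added for 4 h, absorbance read at 490 nm. IC50 by nonlinear regression.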"}, "Plasmodium berghei [4]": {"system": "Plasmodium berghei", "assay": "Antimalarial activity against blood stage form of GFP transfected Plasmodium berghei infected in mouse assessed as mouse survival day at 10 mg/kg, po administered on day 3, 4, 5 post infection by Thompson test", "type": "functional"}, "Plasmodium berghei [5]": {"system": "Plasmodium berghei", "assay": "Antimalarial activity against blood stage form of GFP transfected Plasmodium berghei infected in mouse assessed as protection against parasitemia at 10 mg/kg, po administered on day 3, 4, 5 post infection measured on day 30 by Thompson test", "type": "functional, organism-based", "in_short": "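Modified Thompson model: mice inoculated ip with 2×10^6 P. berghei (GFP)-infected red blood cells, parasitemia near 1% by day 3. […] Animals followed for 30 days; survival to day 30 with parasitemia below 1% counted as cure.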"}, "Plasmodium berghei [6]": {"system": "Plasmodium berghei", "assay": "Antimalarial activity against liver stage form of luciferase transfected Plasmodium berghei sporozoites infected in mouse assessed as inhibition of parasitemia at 25 mg/kg administered via oral gavage 1 hr post infection measured on day 9 by bioluminescence method relative to control", "type": "functional"}, "Plasmodium berghei [7]": {"system": "Plasmodium berghei", "assay": "Antimalarial activity against liver stage form of luciferase transfected Plasmodium berghei sporozoites infected in mouse assessed as inhibition of parasitemia at 50 mg/kg, sc administered 1 hr post infection measured on day 9 by bioluminescence method relative to control", "type": "functional"}, "Plasmodium berghei [8]": {"system": "Plasmodium berghei", "assay": "Antimalarial activity against liver stage form of luciferase transfected Plasmodium berghei sporozoites infected in mouse assessed as protection against parasitemia at 25 to 50 mg/kg administered via oral gavage 1 hr post infection measured on day 30 by bioluminescence method", "type": "functional, organism-based", "in_short": "(§2)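 Mice infected with luciferase-expressing P. berghei sporozoites, five per group. A single dose in PEG 400 was given orally by gavage (25, 50, 100 mg/kg) or subcutaneously (50 mg/kg) 1 h after infection. Infected untreated controls and a primaquine drug control were included. Whole-animal imaging was done 5 min after ip D-luciferin (100 mg/kg) under isoflurane, at 44 h and days 6, 9 and 13. Survival/cure followed to day 30.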"}, "Plasmodium berghei [9]": {"system": "Plasmodium berghei", "assay": "Antimalarial activity against liver stage form of luciferase transfected Plasmodium berghei sporozoites infected in mouse assessed as protection against parasitemia at 50 mg/kg, sc administered 1 hr post infection measured on day 30 by bioluminescence method", "type": "functional, organism-based", "in_short": "as §2"}, "Plasmodium berghei [10]": {"system": "Plasmodium berghei", "assay": "Antimalarial activity against liver stage form of luciferase transfected Plasmodium berghei sporozoites infected in mouse assessed as protection against parasitemia at 100 mg/kg administered via oral gavage 1 hr post infection measured on day 6 to 13 by bioluminescence method", "type": "functional, organism-based", "in_short": "as §2"}, "Plasmodium berghei [11]": {"system": "Plasmodium berghei", "assay": "Antimalarial activity against liver stage form of luciferase transfected Plasmodium berghei sporozoites infected in mouse assessed as protection against parasitemia at 100 mg/kg administered via oral gavage 1 hr post infection measured at 44 hrs by bioluminescence method", "type": "functional, organism-based", "in_short": "as §2"}, "Plasmodium berghei [12]": {"system": "Plasmodium berghei", "assay": "animal or person", "conditions": "in Mus musculus, po, read-out: INH"}, "[13]": {"assay": "Aqueous solubility of compound at pH 6.5", "type": "physicochemical"}, "Plasmodium berghei [14]": {"system": "Plasmodium berghei", "assay": "Antimalarial activity against liver stage form of luciferase transfected Plasmodium berghei sporozoites infected in mouse assessed as inhibition of parasitemia at 50 mg/kg administered via oral gavage 1 hr post infection measured on day 9 by bioluminescence method relative to control", "type": "functional"}, "Plasmodium berghei [15]": {"system": "Plasmodium berghei", "assay": "Antimalarial activity against liver stage form of luciferase transfected Plasmodium berghei sporozoites infected in mouse assessed as inhibition of parasitemia at 100 mg/kg administered via oral gavage 1 hr post infection measured on day 9 by bioluminescence method relative to control", "type": "functional"}, "Plasmodium berghei [16]": {"system": "Plasmodium berghei", "assay": "Antimalarial activity against liver stage form of luciferase transfected Plasmodium berghei sporozoites infected in mouse assessed as protection against parasitemia at 100 mg/kg administered via oral gavage 1 hr post infection measured on day 30 by bioluminescence method", "type": "functional, organism-based", "in_short": "as §2"}, "Plasmodium berghei [17]": {"system": "Plasmodium berghei", "assay": "Antimalarial activity against liver stage form of luciferase transfected Plasmodium berghei sporozoites infected in mouse assessed as protection against parasitemia at 25 to 100 mg/kg administered via oral gavage 1 hr post infection measured at 44 hrs by bioluminescence method", "type": "functional, organism-based", "in_short": "as §2"}, "Plasmodium berghei [18]": {"system": "Plasmodium berghei", "assay": "Antimalarial activity against liver stage form of luciferase transfected Plasmodium berghei sporozoites infected in mouse assessed as protection against parasitemia at 25 to 100 mg/kg administered via oral gavage 1 hr post infection measured on day 6 to 13 by bioluminescence method", "type": "functional, organism-based", "in_short": "as §2"}, "Plasmodium berghei [19]": {"system": "Plasmodium berghei", "assay": "Antimalarial activity against liver stage form of luciferase transfected Plasmodium berghei sporozoites infected in mouse assessed as protection against parasitemia at 50 mg/kg, sc administered 1 hr post infection measured at 44 hrs by bioluminescence method", "type": "functional, organism-based", "in_short": "as §2"}, "Plasmodium berghei [20]": {"system": "Plasmodium berghei", "assay": "Antimalarial activity against liver stage form of luciferase transfected Plasmodium berghei sporozoites infected in mouse assessed as protection against parasitemia at 50 mg/kg, sc administered 1 hr post infection measured on day 6 to 13 by bioluminescence method", "type": "functional, organism-based", "in_short": "as §2"}}, "note": "Calls of active or inactive are those of the source. No cut-off for these calls is given here."}
{"smiles": "COC(=O)c1c[nH]c2cc(CN3CCN(c4ccc(C(F)(F)F)cc4)CC3)ccc2c1=O", "values": [{"measurement": "EC50", "setting": "Plasmodium falciparum [1]", "result": 0.32, "unit": "nM"}, {"measurement": "EC50", "setting": "Plasmodium falciparum [2]", "result": 120, "unit": "nM"}, {"measurement": "EC50", "setting": "Plasmodium berghei [3]", "result": 16, "unit": "nM"}, {"measurement": "EC50", "setting": "J774", "result": 11000, "unit": "nM"}, {"measurement": "Survival", "setting": "Plasmodium berghei [4]", "result": "<=21 day"}, {"measurement": "Activity", "setting": "Plasmodium berghei [5]", "result": "inactive"}]}
{"smiles": "COC(=O)c1c[nH]c2cc(CN3CCN(Cc4ccc(OC)cc4)CC3)ccc2c1=O", "values": [{"measurement": "EC50", "setting": "Plasmodium falciparum [1]", "result": 2.5, "unit": "nM"}, {"measurement": "EC50", "setting": "Plasmodium falciparum [2]", "result": 800, "unit": "nM"}, {"measurement": "EC50", "setting": "Plasmodium berghei [3]", "result": 83, "unit": "nM"}, {"measurement": "inhibition in vivo at 25 mg/kg", "setting": "Plasmodium berghei [6]", "result": 49.1, "unit": "%"}, {"measurement": "inhibition in vivo at 50 mg/kg", "setting": "Plasmodium berghei [7]", "result": 20.1, "unit": "%"}, {"measurement": "Activity", "setting": "Plasmodium berghei [8]", "result": "Active"}, {"measurement": "Activity", "setting": "Plasmodium berghei [9]", "result": "inactive"}, {"measurement": "Activity", "setting": "Plasmodium berghei [10]", "result": "Active"}, {"measurement": "Activity", "setting": "Plasmodium berghei [11]", "result": "Active"}]}
{"smiles": "COC(=O)c1c[nH]c2cc(CN3CCN(c4ccc(F)cc4)CC3)ccc2c1=O", "values": [{"measurement": "EC50", "setting": "Plasmodium falciparum [1]", "result": 1.8, "unit": "nM"}, {"measurement": "EC50", "setting": "Plasmodium falciparum [2]", "result": 130, "unit": "nM"}, {"measurement": "EC50", "setting": "Plasmodium berghei [3]", "result": 1.1, "unit": "nM"}, {"measurement": "EC50", "setting": "J774", "result": 2000, "unit": "nM"}, {"measurement": "Survival", "setting": "Plasmodium berghei [4]", "result": "<=21 day"}, {"measurement": "Activity", "setting": "Plasmodium berghei [5]", "result": "inactive"}]}
{"smiles": "Cc1[nH]c2cc(CN3CCN(c4ccc(F)cc4)CC3)ccc2c(=O)c1Cl", "values": [{"measurement": "EC50", "setting": "Plasmodium falciparum [1]", "result": 39, "unit": "nM"}, {"measurement": "EC50", "setting": "Plasmodium falciparum [2]", "result": 52, "unit": "nM"}, {"measurement": "EC50", "setting": "J774", "result": "> 20000", "unit": "nM"}, {"measurement": "Survival", "setting": "Plasmodium berghei [4]", "result": "<=13 day"}, {"measurement": "Activity", "setting": "Plasmodium berghei [5]", "result": "inactive"}, {"measurement": "inhibition in vivo at 10 mg/kg", "setting": "Plasmodium berghei [12]", "result": 11, "unit": "%"}]}
{"smiles": "O=c1c(Br)c[nH]c2cc(CN3CCN(c4ccc(F)cc4)CC3)ccc12", "values": [{"measurement": "EC50", "setting": "Plasmodium falciparum [1]", "result": 810, "unit": "nM"}, {"measurement": "EC50", "setting": "Plasmodium falciparum [2]", "result": "> 2000", "unit": "nM"}, {"measurement": "EC50", "setting": "Plasmodium berghei [3]", "result": 0.86, "unit": "nM"}, {"measurement": "EC50", "setting": "J774", "result": "> 20000", "unit": "nM"}, {"measurement": "Survival", "setting": "Plasmodium berghei [4]", "result": "<=13 day"}, {"measurement": "Activity", "setting": "Plasmodium berghei [5]", "result": "inactive"}, {"measurement": "inhibition in vivo at 10 mg/kg", "setting": "Plasmodium berghei [12]", "result": 33, "unit": "%"}]}
{"smiles": "COC(=O)c1c[nH]c2cc(CN3CCN(c4ccccc4)CC3)ccc2c1=O", "values": [{"measurement": "EC50", "setting": "Plasmodium falciparum [1]", "result": 1.3, "unit": "nM"}, {"measurement": "EC50", "setting": "Plasmodium falciparum [2]", "result": 480, "unit": "nM"}, {"measurement": "EC50", "setting": "Plasmodium berghei [3]", "result": 4.7, "unit": "nM"}, {"measurement": "solubility", "setting": "[13]", "result": "≥ 80", "unit": "µM"}, {"measurement": "inhibition in vivo at 25 mg/kg", "setting": "Plasmodium berghei [6]", "result": 65.3, "unit": "%"}, {"measurement": "inhibition in vivo at 50 mg/kg", "setting": "Plasmodium berghei [14]", "result": 85.1, "unit": "%"}, {"measurement": "inhibition in vivo at 50 mg/kg", "setting": "Plasmodium berghei [7]", "result": "> 99", "unit": "%"}, {"measurement": "inhibition in vivo at 100 mg/kg", "setting": "Plasmodium berghei [15]", "result": "> 99", "unit": "%"}, {"measurement": "Activity", "setting": "Plasmodium berghei [16]", "result": "Active"}, {"measurement": "Activity", "setting": "Plasmodium berghei [17]", "result": "Active"}, {"measurement": "Activity", "setting": "Plasmodium berghei [18]", "result": "Active"}, {"measurement": "Activity", "setting": "Plasmodium berghei [19]", "result": "Active"}, {"measurement": "Activity", "setting": "Plasmodium berghei [20]", "result": "Active"}]}
{"smiles": "COc1cc(NC(C)CCCN)c2ncccc2c1", "note": "(stereo not drawn) [PRIMAQUINE]", "values": [{"measurement": "inhibition in vivo at 50 mg/kg", "setting": "Plasmodium berghei [14]", "result": "> 99", "unit": "%"}]}
